The values below come from ChEMBL document CHEMBL4610030, “Identification of human lactate dehydrogenase A inhibitors with anti-osteosarcoma activity through cell-based phenotypic screening” (Bioorg Med Chem Lett, 2020).

Molecules are shown by their SMILES. Calls of active or inactive are those of the source. The rule behind the calls is not given here.

Assay [1] deals with T1, L-lactate dehydrogenase A chain (Homo sapiens, UniProt P00338). Nature of the assay: Inhibition of human LDHA using NADH and pyruvate by microplate reader based assay. In outline: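 hLDHA activity was measured with pyruvate and NADH across full dose-response to give EC50. The read-out was the decline in absorbance at 340 nm on a microplate reader.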
For assay [2], the target named is T1, L-lactate dehydrogenase A chain. The assay can be described thus: Binding affinity at human LDHA assessed as dissociation constant by isothermal titration calorimetry. The gist of the method:
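Compounds were titrated into hLDHA by isothermal titration calorimetry to obtain Kd.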
In general terms: Isothermal titration calorimetry measures the heat released or taken up as one component is titrated into another.

In assay [3] the test system is SAOS-2. The assay can be described thus: Antiproliferative activity against human Saos2 cells assessed as reduction in cell viability incubated for 24 to 72 hrs by IncuCyte zoom live cell analysis. In kind it is functional, cell-based.
The subject of assay [4] is HOS. Nature of the assay: Antiproliferative activity against human HOS cells assessed as reduction in cell viability incubated for 24 to 72 hrs by IncuCyte zoom live cell analysis. In kind it is functional, cell-based.
For assay [5], the target named is T1, L-lactate dehydrogenase A chain. The assay can be described thus: Inhibition of human LDHA at 5 uM using NADH and pyruvate by microplate reader based assay relative to control. The gist of the method: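 Recombinant-free description: hLDHA was incubated with pyruvate and NADH plus compound at 5 µM. NADH consumption was followed as the decrease in absorbance at 340 nm on a microplate reader and expressed as inhibitory rate.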

Assay [6] has as its system U2OS. Nature of the assay: Antiproliferative activity against human U2OS cells assessed as reduction in cell viability incubated for 24 to 72 hrs by IncuCyte zoom live cell analysis. In kind it is functional, cell-based.
Assay [7] concerns MG-63. The assay can be described thus: Antiproliferative activity against human MG63 cells assessed as reduction in cell viability incubated for 24 to 72 hrs by IncuCyte zoom live cell analysis. In kind it is functional, cell-based.
Assay [8] deals with MG-63. Nature of the assay: Induction of apoptosis in human MG63 cells assessed as necrotic cells at 10 uM measured after 24 hrs by annexin V-propidium iodide staining-based flow cytometry (reference value: 2.10 %). In kind it is functional. The gist of the method: (§1)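 MG-63 cells were treated at 5 µM for 12, 18 or 24 h, or at 2, 5 or 10 µM for 24 h. Cells were then stained with annexin V-FITC/PI and analysed by flow cytometry for apoptotic populations.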
On the technique in general: A flow cytometer gives signals particle by particle.

Assay [9] relates to MG-63. Nature of the assay: Induction of apoptosis in human MG63 cells assessed as late apoptotic cells at 5 uM measured after 18 hrs by annexin V-propidium iodide staining-based flow cytometry (reference value: 0.91 %). The assay is classed as functional. The gist of the method:
as §1

Assay [10] has as its system MG-63. Nature of the assay: Induction of apoptosis in human MG63 cells assessed as viable cells at 2 uM measured after 24 hrs by annexin V-propidium iodide staining-based flow cytometry (reference value: 96.30 %). In kind it is functional. Particulars: MG-63, 24 h, read-out: Activity. The gist of the method: as §1
In assay [11] the test system is MG-63. Nature of the assay: Induction of apoptosis in human MG63 cells assessed as necrotic cells at 5 uM measured after 12 hrs by annexin V-propidium iodide staining-based flow cytometry (reference value: 0.84 %). In kind it is functional. The gist of the method:
as §1

The test system of assay [12] is MG-63. Nature of the assay: Induction of apoptosis in human MG63 cells assessed as early apoptotic cells at 5 uM measured after 24 hrs by annexin V-propidium iodide staining-based flow cytometry (reference value: 0.14 to 0.16 %). In kind it is functional. In outline:
as §1

Assay [13] deals with T1, L-lactate dehydrogenase A chain. Nature of the assay: Inhibition of LDHA in human MG63 cells assessed as reduction in extracellular acidification rate at 2 to 10 uM incubated for 4 hrs by seahorse XFe96 analyser based assay. The assay is classed as cell-based. To be noted: MG-63.
Assay [14] relates to MG-63. Nature of the assay: Induction of apoptosis in human MG63 cells assessed as early apoptotic cells at 2 uM measured after 24 hrs by annexin V-propidium iodide staining-based flow cytometry (reference value: 0.16 %). In kind it is functional. The gist of the method: as §1
Assay [15] concerns MG-63. The assay can be described thus: Induction of apoptosis in human MG63 cells assessed as necrotic cells at 2 uM measured after 24 hrs by annexin V-propidium iodide staining-based flow cytometry (reference value: 2.10 %). In kind it is functional. The gist of the method: as §1
The test system of assay [16] is MG-63. The assay can be described thus: Induction of apoptosis in human MG63 cells assessed as early apoptotic cells at 10 uM measured after 24 hrs by annexin V-propidium iodide staining-based flow cytometry (reference value: 0.16 %). In kind it is functional. The gist of the method: as §1
The test system of assay [17] is MG-63. The assay can be described thus: Induction of apoptosis in human MG63 cells assessed as late apoptotic cells at 5 uM measured after 12 hrs by annexin V-propidium iodide staining-based flow cytometry (reference value: 0.91 %). The assay is classed as functional. In outline:
as §1

Assay [18] relates to MG-63. The assay can be described thus: Induction of apoptosis in human MG63 cells assessed as late apoptotic cells at 2 uM measured after 24 hrs by annexin V-propidium iodide staining-based flow cytometry (reference value: 1.44 %). The assay is classed as functional. The gist of the method:
as §1

Assay [19] deals with MG-63. The assay can be described thus: Induction of apoptosis in human MG63 cells assessed as necrotic cells at 5 uM measured after 18 hrs by annexin V-propidium iodide staining-based flow cytometry (reference value: 0.84 %). In kind it is functional. In outline:
as §1

For assay [20], the system named is MG-63. The assay can be described thus: Antiproliferative activity against human MG63 cells assessed as reduction in cell viability at 5 uM incubated by IncuCyte zoom live cell analysis. To be noted: TDE = time-dependent effect. In kind it is functional, cell-based. In outline:
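MG-63 cells were exposed to 5 µM and imaged over time by IncuCyte Zoom live-cell analysis to follow growth.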

Assay [21] has as its system MG-63. The assay can be described thus: Induction of apoptosis in human MG63 cells assessed as early apoptotic cells at 5 uM measured after 18 hrs by annexin V-propidium iodide staining-based flow cytometry (reference value: 0.14 %). In kind it is functional. In outline:
as §1

Assay [22] deals with MG-63. Nature of the assay: Induction of apoptosis in human MG63 cells assessed as viable cells at 10 uM measured after 24 hrs by annexin V-propidium iodide staining-based flow cytometry (reference value: 96.30 %). In kind it is functional. Particulars: MG-63, 24 h, read-out: Activity. In outline: as §1
For assay [23], the system named is MG-63. The assay can be described thus: Induction of apoptosis in human MG63 cells assessed as early apoptotic cells at 5 uM measured after 12 hrs by annexin V-propidium iodide staining-based flow cytometry (reference value: 0.14 %). The assay is classed as functional. In outline:
as §1

Assay [24] has as its system MG-63. Nature of the assay: Induction of apoptosis in human MG63 cells assessed as necrotic cells at 5 uM measured after 24 hrs by annexin V-propidium iodide staining-based flow cytometry (reference value: 0.84 to 2.10 %). In kind it is functional. The gist of the method: as §1
Assay [25] deals with MG-63. The assay can be described thus: Induction of apoptosis in human MG63 cells assessed as viable cells at 5 uM measured after 24 hrs by annexin V-propidium iodide staining-based flow cytometry (reference value: 96.30 to 98.11 %). The assay is classed as functional. Particulars: MG-63, 24 h, read-out: Activity. In outline: as §1
Assay [26] deals with MG-63. The assay can be described thus: Induction of apoptosis in human MG63 cells measured after 24 hrs by annexin V-propidium iodide staining-based flow cytometry. The assay is classed as functional, cell-based. In outline: as §1
Assay [27] addresses T1, L-lactate dehydrogenase A chain. The assay can be described thus: Inhibition of LDHA in human MG63 cells assessed as reduction in proton production rate at 2 to 10 uM incubated for 4 hrs by seahorse XFe96 analyser based assay. In kind it is cell-based. To be noted: MG-63.
Assay [28] shares this target. The assay can be described thus: Inhibition of LDHA in human MG63 cells assessed as reduction in lactate formation at 2 to 10 uM incubated for 4 hrs. The assay is classed as cell-based. Particulars: MG-63. In outline:
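MG-63 cells were treated at 2, 5 and 10 µM for 4 h. Lactate was then measured in the culture medium and compared with untreated control, with P < 0.05.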

Assay [29] has the same target. The assay can be described thus: Inhibition of LDHA in human MG63 cells assessed as increase in oxygen consumption rate incubated for 4 hrs by seahorse XFe96 analyser based assay. The assay is classed as cell-based. To be noted: MG-63.
Assay [30] concerns MG-63. The assay can be described thus: Induction of apoptosis in human MG63 cells assessed as viable cells at 5 uM measured after 18 hrs by annexin V-propidium iodide staining-based flow cytometry (reference value: 98.11 %). In kind it is functional. Particulars: MG-63, 18 h, read-out: Activity. The gist of the method:
as §1

Assay [31] deals with MG-63. Nature of the assay: Induction of apoptosis in human MG63 cells assessed as late apoptotic cells at 10 uM measured after 24 hrs by annexin V-propidium iodide staining-based flow cytometry (reference value: 1.44 %). In kind it is functional. In outline: as §1
For assay [32], the system named is MG-63. Nature of the assay: Induction of apoptosis in human MG63 cells assessed as late apoptotic cells at 5 uM measured after 24 hrs by annexin V-propidium iodide staining-based flow cytometry (reference value: 0.91 to 1.44 %). The assay is classed as functional. In outline: as §1
Assay [33] has as its system MG-63. Nature of the assay: Induction of apoptosis in human MG63 cells assessed as viable cells at 5 uM measured after 12 hrs by annexin V-propidium iodide staining-based flow cytometry (reference value: 98.11 %). In kind it is functional. Particulars: MG-63, 12 h, read-out: Activity. In outline: as §1

On to `Cc1c(C(=O)Nc2ccccc2)[n+]([O-])cn1-c1ccc2occc(=O)c2c1`, for which, in assay [1], a half-maximal response (EC50) required 3.26 µM. Also, the Kd (in general, a measure of binding affinity in units of concentration) in assay [2] is 9.85 µM. Also, the IC50 (commonly the concentration at which inhibition is half-maximal) was 13.6 µM in assay [3], 12.5 µM in assay [4], 9.5 µM in assay [6] and 6.1 µM in assay [7]. Also, the inhibition (usually the drop in the measured response relative to a control, in per cent) in assay [5] is above 50%.

As to `COc1ccc(-n2c[n+]([O-])c(C(=O)Nc3ccccc3)c2C)cc1N1CCCCS1(=O)=O`, the EC50 (commonly the concentration giving half of the maximal effect) in [1] is 3.03 µM. The Kd in assay [2] was 6.41 µM. In addition, the IC50 is 7.5 µM in [3], 10.2 µM in assay [4], 14.9 µM in assay [6] and 6.47 µM in assay [7]. In assay [5], the inhibition was above 50%.

As to `Cc1c(C(=O)Nc2ccccc2)[n+]([O-])cn1-c1ccc2[nH]c(CC(C)C)nc2c1`, the Activity in assay [8] is listed as 10.19%; in assay [9], 10.37%; in [11], 2.3%; in assay [12], 1.1 - 3.47%; in assay [14] it was 0.4%; in assay [15], 1.54%. Further, the Activity in assay [16] is 3.55%; in [17] it was 5.08%; in [18] it was 3.21%; in assay [19], 4.56%; in [20], “Tde”; in [21], 1.32%. In addition, the Activity is 0.34% in assay [23]; 8.3 - 10.1% in assay [24]; “Dose-dependent effect” in [26]; 20.03% in [31]; 12.28 - 19.86% in [32]. The viability at 2 µM in [10] is 94.8%. Besides, the EC50 in assay [1] is 0.67 µM. Besides, the Kd in assay [2] is 2.41 µM. Moreover, the inhibition result in assay [13], in [27] and in [28] was “Active” each time. For the same compound, the IC50 in assay [3] was 5.1 µM; in assay [4], 4.6 µM; in [6] it was 3.7 µM; in [7], 2.93 µM. In addition, the inhibition is 91.2% in assay [5] and “Dose-dependent effect” in [29]. Also, the viability at 10 µM in [22] is 66.2%. Besides, the viability at 5 µM was 66.6 to 78.3% in assay [25], 83.8% in assay [30] and 92.3% in assay [33].
